Measurements published in ChEMBL document CHEMBL4837210 (Eur J Med Chem, 2021).

Legend:
Escherichia coli = test: Antibacterial activity against penicillin-susceptible Escherichia coli ATCC 25922 assessed as inhibition of bacterial growth measured by broth microdilution method; format: functional; settings: time 24 hrs
Method in brief: (§1)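 Broth microdilution in Mueller Hinton broth. A 0.5 McFarland suspension was diluted tenfold, giving an inoculum of 1.5 × 10⁷ cfu/mL. This was added to 2-fold serial compound dilutions from […]. Plates were incubated aerobically at 37 °C for 24 h. MIC was the lowest concentration with no visible turbidity.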

Streptococcus pyogenes [1] = test: Antibacterial activity against erythromycin-susceptible Streptococcus pyogenes clinical isolate 1 assessed as bacterial growth inhibition incubated for 24 hrs by CLSI protocol based broth microdilution method; format: functional
Staphylococcus aureus [2] = test: Antibacterial activity against Staphylococcus aureus assessed as inhibition of bacterial growth measured by broth microdilution method; format: functional; settings: time 24 hrs; method in brief: as §1
[3] = tested on: Staphylococcus epidermidis; test: Ratio of MBC to MIC against penicillin-resistant Staphylococcus epidermidis; format: functional
Method in brief: (§2)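 MBC/MIC ratio from the broth microdilution MIC (24 h, 37 °C, MH broth) and the MBC (clear wells subcultured on tryptic soy agar, 24 h). A ratio ≤4 is read as bactericidal per CLSI.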

Bacillus subtilis [4] = test: Ratio of MBC to MIC against penicillin-susceptible Bacillus subtilis ATCC 9372; format: functional
Method in brief: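 Ratio of MBC to MIC, both measured by broth microdilution in MH broth (37 °C, 24 h); MBC was scored by subculturing clear wells onto tryptic soy agar for 24 h. Following CLSI, a ratio of 4 or less counts as bactericidal.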

Staphylococcus aureus [5] = test: Bactericidal activity against erythromycin-susceptible Staphylococcus aureus ATCC 25923 measured after 24 hrs by CLSI protocol based method; format: functional
Method in brief: (§3)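 MBC after broth microdilution. After 24 h, aliquots from clear wells were plated on tryptic soy agar and incubated aerobically 24 h at 37 °C. MBC was the lowest concentration giving no colonies.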

Bacillus subtilis [6] = test: Bactericidal activity against penicillin-susceptible Bacillus subtilis ATCC 9372 measured after 24 hrs by CLSI protocol based method; format: functional
Method in brief: (§4)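 MBC followed on from the 24 h broth microdilution MIC plates. Aliquots from clear wells were spread on tryptic soy agar and incubated aerobically at 37 °C for 24 h. MBC was the minimum concentration giving no colonies.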

Staphylococcus aureus [7] = test: Ratio of MBC to MIC against penicillin-resistant Staphylococcus aureus; format: functional; method in brief: as §2
Staphylococcus aureus [8] = test: Antibacterial activity against methicillin-resistant Staphylococcus aureus ATCC 43300 assessed as inhibition of bacterial growth by broth microdilution method; format: functional; settings: time 24 hrs
Method in brief: (§5)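 Broth microdilution MIC. A 0.5 McFarland suspension was diluted 10-fold and added at 1.5 × 10⁷ cfu/mL to 2-fold dilutions (0.125–64) in Mueller Hinton broth. Incubated aerobically 24 h at 37 °C. MIC was the lowest concentration with no visible turbidity.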

[9] = target: T1, Cell division protein FtsZ (Bacillus subtilis, UniProt A5Z1V5); test: Inhibition of FtsZ in Bacillus subtilis assessed as disruption of Z ring formation
T1 sequence (A5Z1V5 whole entry): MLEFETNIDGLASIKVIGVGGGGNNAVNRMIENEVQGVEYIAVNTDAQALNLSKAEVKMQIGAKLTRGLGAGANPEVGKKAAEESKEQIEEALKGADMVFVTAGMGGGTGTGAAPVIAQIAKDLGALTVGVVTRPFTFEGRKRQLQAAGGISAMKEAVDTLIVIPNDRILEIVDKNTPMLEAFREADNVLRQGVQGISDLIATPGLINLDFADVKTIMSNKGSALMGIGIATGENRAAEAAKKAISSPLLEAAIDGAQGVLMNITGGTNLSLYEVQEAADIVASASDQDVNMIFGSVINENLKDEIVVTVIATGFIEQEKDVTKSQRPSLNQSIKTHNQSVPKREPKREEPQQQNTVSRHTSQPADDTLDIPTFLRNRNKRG

[10] = target: T2, Cell division protein FtsZ (Escherichia coli K-12, UniProt P0A9A6); test: Inhibition of FtsZ in Escherichia coli assessed as disruption of Z ring formation
T2 sequence (P0A9A6 whole entry): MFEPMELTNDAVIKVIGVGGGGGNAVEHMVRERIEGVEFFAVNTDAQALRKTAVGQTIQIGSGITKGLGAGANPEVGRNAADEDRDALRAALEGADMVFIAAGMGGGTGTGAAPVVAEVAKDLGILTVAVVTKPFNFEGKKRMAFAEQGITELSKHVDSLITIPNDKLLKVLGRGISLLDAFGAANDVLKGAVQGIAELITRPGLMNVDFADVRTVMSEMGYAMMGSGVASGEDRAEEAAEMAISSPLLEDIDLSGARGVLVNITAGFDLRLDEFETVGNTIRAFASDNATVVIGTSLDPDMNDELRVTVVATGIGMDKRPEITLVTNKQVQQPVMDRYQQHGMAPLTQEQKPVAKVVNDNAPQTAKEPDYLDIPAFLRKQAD

Bacillus pumilus [11] = test: Ratio of MBC to MIC against penicillin-susceptible Bacillus pumilus CMCC 63202; format: functional; method in brief: as §2
Staphylococcus aureus [12] = test: Bactericidal activity against methicillin-resistant Staphylococcus aureus ATCC 43300 measured after 24 hrs by CLSI protocol based method; format: functional; method in brief: as §3
[13] = tested on: Staphylococcus epidermidis; test: Bactericidal activity against penicillin-resistant Staphylococcus epidermidis measured after 24 hrs by CLSI protocol based method; format: functional; method in brief: as §3
Streptococcus pyogenes [14] = test: Antibacterial activity against erythromycin-resistant Streptococcus pyogenes 2 assessed as bacterial growth inhibition incubated for 24 hrs by CLSI protocol based broth microdilution method; format: functional
Bacillus subtilis [15] = test: Antibacterial activity against penicillin-susceptible Bacillus subtilis ATCC 9372 assessed as bacterial growth inhibition incubated for 24 hrs by CLSI protocol based broth microdilution method; format: functional
Staphylococcus aureus [16] = test: Bactericidal activity against penicillin-resistant Staphylococcus aureus measured after 24 hrs by CLSI protocol based method; format: functional; method in brief: as §3
Staphylococcus aureus [17] = test: Antibacterial activity against penicillin-resistant Staphylococcus aureus assessed as inhibition of bacterial growth measured by broth microdilution method; format: functional; settings: time 24 hrs; method in brief: as §5
Pseudomonas aeruginosa = test: Antibacterial activity against penicillin-susceptible Pseudomonas aeruginosa ATCC27853 assessed as bacterial growth inhibition incubated for 24 hrs by CLSI protocol based broth microdilution method; format: functional
Staphylococcus aureus [18] = test: Ratio of MBC to MIC against erythromycin-susceptible Staphylococcus aureus ATCC 25923; format: functional; method in brief: as §2
Enterococcus faecalis [19] = test: Antibacterial activity against vancomycin-resistant Enterococcus faecalis ATCC 51299 assessed as bacterial growth inhibition incubated for 24 hrs by CLSI protocol based broth microdilution method; format: functional
Enterococcus faecium [20] = test: Antibacterial activity against vancomycin-susceptible Enterococcus faecium ATCC19434 assessed as bacterial growth inhibition incubated for 24 hrs by CLSI protocol based broth microdilution method; settings: ATCC19434, 24 h
Bacillus pumilus [21] = test: Bactericidal activity against penicillin-susceptible Bacillus pumilus CMCC 63202 measured after 24 hrs by CLSI protocol based method; format: functional; method in brief: as §4
Enterococcus faecium [22] = test: Antibacterial activity against vancomycin-resistant Enterococcus faecium ATCC 51559 assessed as bacterial growth inhibition incubated for 24 hrs by CLSI protocol based broth microdilution method; settings: ATCC 51559, 24 h
Enterococcus faecalis [23] = test: Antibacterial activity against vancomycin-susceptible Enterococcus faecalis ATCC 29212 assessed as bacterial growth inhibition incubated for 24 hrs by CLSI protocol based broth microdilution method; format: functional
Bacillus pumilus [24] = test: Antibacterial activity against penicillin-susceptible Bacillus pumilus CMCC 63202 assessed as bacterial growth inhibition by broth dilution method; format: functional; settings: time 24 hrs; method in brief: as §1
Staphylococcus aureus [25] = test: Antibacterial activity against erythromycin-susceptible Staphylococcus aureus ATCC 25923 assessed as bacterial growth inhibition incubated for 24 hrs by CLSI protocol based broth microdilution method; format: functional
[26] = tested on: Staphylococcus epidermidis; test: Antibacterial activity against penicillin-resistant Staphylococcus epidermidis assessed as inhibition of bacterial growth measured by broth microdilution method; format: functional; settings: time 24 hrs

C[n+]1cc2c3c(ccc2c2ccc4cc5c(cc4c21)OCO5)OCO3.[Cl-] [SANGUINARIUM CHLORIDE]
MIC (Escherichia coli): 32 µg/mL | MIC (Streptococcus pyogenes [1]): 2 µg/mL | MIC (Staphylococcus aureus [2]): 8 µg/mL | Ratio [3]: 64 | Ratio (Bacillus subtilis [4]): 16 | MBC (Staphylococcus aureus [5]): > 64 µg/mL | MBC (Bacillus subtilis [6]): 64 µg/mL | Ratio (Staphylococcus aureus [7]): 8 | MIC (Staphylococcus aureus [8]): 8 µg/mL | IC50 [9]: 2.72 µM | IC50 [10]: 12.5 µM | Ratio (Bacillus pumilus [11]): >64 | MBC (Staphylococcus aureus [12]): > 64 µg/mL | MIC [13]: 64 µg/mL | MIC (Streptococcus pyogenes [14]): 2 µg/mL | MIC (Bacillus subtilis [15]): 4 µg/mL | MBC (Staphylococcus aureus [16]): 128 µg/mL | MIC (Staphylococcus aureus [17]): 16 µg/mL | MIC (Pseudomonas aeruginosa): > 64 µg/mL | Ratio (Staphylococcus aureus [18]): >32 | MIC (Enterococcus faecalis [19]): 32 µg/mL | MIC (Enterococcus faecium [20]): 64 µg/mL | MBC (Bacillus pumilus [21]): > 64 µg/mL | MIC (Enterococcus faecium [22]): 32 µg/mL | MIC (Enterococcus faecalis [23]): 16 µg/mL | MIC (Bacillus pumilus [24]): 4 µg/mL | MIC (Staphylococcus aureus [25]): 4 µg/mL | MIC [26]: 8 µg/mL
